{"source": "ChEMBL document CHEMBL1123429", "about": "“Influence of alkyl chain ramification on estradiol receptor binding affinity and intrinsic activity of 1,2-dialkylated 1,2-bis(4- or 3-hydroxyphenyl)ethane estrogens and antiestrogens” (J Med Chem, 1986)", "key": {"[1]": {"molecular_target": "Estrogen receptor (Bos taurus) (UniProt Q9XSB5+P49884)", "assay": "Relative binding affinity (RBA) for calf uterine estrogen receptor", "assay_type": "protein assay", "summary_of_the_method": "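Displacement of [³H]estradiol from calf uterine cytosol; incubated 16 h at 4 °C. Dextran-coated charcoal stops incubation; after centrifugation, supernatant radioactivity counted. Six competitor concentrations spanning 50% competition; % bound vs log concentration plotted to obtain concentrations halving binding for unlabeled estradiol and test compound, giving RBA. Mean of four determinations.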"}, "[2]": {"molecular_target": "T1, Estrogen receptor (Mus musculus) (UniProt O08537+P19785)", "T1 sequence (O08537 whole entry, looked up)": "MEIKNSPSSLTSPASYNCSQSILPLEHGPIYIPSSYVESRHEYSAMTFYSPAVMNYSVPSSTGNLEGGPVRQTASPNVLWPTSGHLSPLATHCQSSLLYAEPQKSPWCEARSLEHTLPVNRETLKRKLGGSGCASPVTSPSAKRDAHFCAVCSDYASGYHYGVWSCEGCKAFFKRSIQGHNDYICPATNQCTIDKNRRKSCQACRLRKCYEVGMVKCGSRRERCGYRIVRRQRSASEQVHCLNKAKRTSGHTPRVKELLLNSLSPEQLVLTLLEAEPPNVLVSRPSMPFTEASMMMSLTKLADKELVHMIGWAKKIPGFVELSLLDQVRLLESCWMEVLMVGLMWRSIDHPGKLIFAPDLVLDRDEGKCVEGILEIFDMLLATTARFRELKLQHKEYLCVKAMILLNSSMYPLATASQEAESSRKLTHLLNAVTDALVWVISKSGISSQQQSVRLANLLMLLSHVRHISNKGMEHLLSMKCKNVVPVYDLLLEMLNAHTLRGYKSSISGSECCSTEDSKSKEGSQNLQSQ", "T1 sequence (P19785 whole entry, looked up)": "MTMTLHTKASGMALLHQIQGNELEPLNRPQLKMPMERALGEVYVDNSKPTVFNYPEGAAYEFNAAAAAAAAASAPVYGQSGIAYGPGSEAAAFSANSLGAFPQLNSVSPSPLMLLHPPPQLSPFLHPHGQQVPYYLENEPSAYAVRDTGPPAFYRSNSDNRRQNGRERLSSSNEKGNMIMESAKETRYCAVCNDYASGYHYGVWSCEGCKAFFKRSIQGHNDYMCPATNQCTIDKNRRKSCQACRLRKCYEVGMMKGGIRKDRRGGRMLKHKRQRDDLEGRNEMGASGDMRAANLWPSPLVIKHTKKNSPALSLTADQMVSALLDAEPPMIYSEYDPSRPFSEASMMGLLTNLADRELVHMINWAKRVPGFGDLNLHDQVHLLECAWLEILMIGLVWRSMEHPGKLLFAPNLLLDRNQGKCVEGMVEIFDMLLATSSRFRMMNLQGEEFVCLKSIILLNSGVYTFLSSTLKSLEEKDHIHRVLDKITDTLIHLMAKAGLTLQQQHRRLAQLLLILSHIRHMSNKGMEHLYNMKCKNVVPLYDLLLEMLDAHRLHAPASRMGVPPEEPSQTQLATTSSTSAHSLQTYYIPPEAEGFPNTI", "assay": "Anti-uterotrophic effect in mice at 0 ug", "assay_type": "functional", "summary_of_the_method": "(§1)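 Immature female NMRI mice, 20 days old (15.0 ± 2.5 g), randomized into groups of 10. Compound in olive oil (0.1 mL) injected sc daily for 3 days together with estrone; uteri removed 24 h after the last injection, fixed in Bouin's solution, washed, dried and weighed. Effect expressed as uterus dry weight (mg)/body weight (g) × 100; inhibition of estrone-stimulated growth.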"}, "[3]": {"molecular_target": "T1, Estrogen receptor (Mus musculus)", "assay": "Inhibition of estrone-stimulated uterine growth in immature mice at 10 ug", "assay_type": "functional", "summary_of_the_method": "as §1"}, "[4]": {"molecular_target": "T1, Estrogen receptor (Mus musculus)", "assay": "Inhibition of estrone-stimulated uterine growth in immature mice at 30 ug", "assay_type": "functional", "summary_of_the_method": "as §1"}, "[5]": {"molecular_target": "T1, Estrogen receptor (Mus musculus)", "assay": "Inhibition of estrone-stimulated uterine growth in immature mice at 3 ug", "assay_type": "functional", "summary_of_the_method": "as §1"}, "[6]": {"molecular_target": "T1, Estrogen receptor (Mus musculus)", "assay": "Anti-uterotrophic effect in mice at 10 ug", "assay_type": "functional", "summary_of_the_method": "as §1"}, "[7]": {"molecular_target": "T1, Estrogen receptor (Mus musculus)", "assay": "Anti-uterotrophic effect in mice at 100 ug", "assay_type": "functional", "summary_of_the_method": "as §1"}, "[8]": {"molecular_target": "T1, Estrogen receptor (Mus musculus)", "assay": "Anti-uterotrophic effect in mice at 3 ug", "assay_type": "functional", "summary_of_the_method": "as §1"}, "[9]": {"molecular_target": "T1, Estrogen receptor (Mus musculus)", "assay": "Anti-uterotrophic effect in mice at 30 ug", "assay_type": "functional", "summary_of_the_method": "as §1"}, "[10]": {"molecular_target": "T1, Estrogen receptor (Mus musculus)"}, "[11]": {"molecular_target": "T1, Estrogen receptor (Mus musculus)", "assay": "Inhibition of estrone-stimulated uterine growth in immature mice at 300 ug", "assay_type": "functional", "summary_of_the_method": "as §1"}, "[12]": {"molecular_target": "T1, Estrogen receptor (Mus musculus)", "assay": "Anti-uterotrophic effect in mice at 300 ug", "assay_type": "functional", "summary_of_the_method": "as §1"}, "[13]": {"molecular_target": "T1, Estrogen receptor (Mus musculus)", "assay": "Inhibition of estrone-stimulated uterine growth in immature mice at 100 ug", "assay_type": "functional", "summary_of_the_method": "as §1"}}, "data": [{"smiles": "CCC(C)[C@@H](c1cccc(O)c1)[C@@H](c1cccc(O)c1)C(C)CC", "note": "(stereo partly drawn)", "values": [{"measurement": "relative binding affinity (RBA)", "setting": "[1]", "result": 3}]}, {"smiles": "CCC(C)[C@@H](c1ccc(O)cc1)[C@@H](c1ccc(O)cc1)C(C)CC", "note": "(stereo partly drawn)", "values": [{"measurement": "relative binding affinity (RBA)", "setting": "[1]", "result": 5}]}, {"smiles": "CC(C)C[C@H](c1ccc(O)cc1)[C@@H](CC(C)C)c1ccc(O)cc1", "values": [{"measurement": "relative binding affinity (RBA)", "setting": "[1]", "result": 1.5}]}, {"smiles": "CC(C)[C@@H](c1cccc(O)c1)[C@@H](c1cccc(O)c1)C(C)C", "values": [{"measurement": "relative binding affinity (RBA)", "setting": "[1]", "result": 15}]}, {"smiles": "CC(C)[C@@H](c1ccc(O)cc1)[C@@H](c1ccc(O)cc1)C(C)C", "values": [{"measurement": "relative binding affinity (RBA)", "setting": "[1]", "result": 30}]}, {"smiles": "CC[C@H](c1cccc(O)c1)[C@@H](CC)c1cccc(O)c1", "values": [{"measurement": "relative binding affinity (RBA)", "setting": "[1]", "result": 11}, {"measurement": "Effect", "setting": "[2]", "result": 14.5}, {"measurement": "inhibition", "setting": "[3]", "result": 39, "unit": "%"}, {"measurement": "inhibition", "setting": "[4]", "result": 51, "unit": "%"}, {"measurement": "inhibition", "setting": "[5]", "result": 20, "unit": "%"}, {"measurement": "Effect", "setting": "[6]", "result": 34.1}, {"measurement": "Effect", "setting": "[7]", "result": 32.7}, {"measurement": "inhibition", "setting": "[7]", "result": 43, "unit": "%"}, {"measurement": "Effect", "setting": "[8]", "result": 40.1}, {"measurement": "Effect", "setting": "[9]", "result": 30.2}]}, {"smiles": "C[C@]12CC[C@@H]3c4ccc(O)cc4CC[C@H]3[C@@H]1CCC2=O", "values": [{"measurement": "Effect", "setting": "[10]", "result": 46.5}]}, {"smiles": "CC[C@H](c1ccc(O)cc1)[C@@H](CC)c1ccc(O)cc1", "values": [{"measurement": "relative binding affinity (RBA)", "setting": "[1]", "result": 25}]}, {"smiles": "CC(C)(C)[C@H](c1cccc(O)c1)[C@H](c1cccc(O)c1)C(C)(C)C", "values": [{"measurement": "relative binding affinity (RBA)", "setting": "[1]", "result": 0.7}]}, {"smiles": "CC(C)(C)[C@H](c1ccc(O)cc1)[C@H](c1ccc(O)cc1)C(C)(C)C", "values": [{"measurement": "relative binding affinity (RBA)", "setting": "[1]", "result": 1.5}]}, {"smiles": "CCC[C@H](c1ccc(O)cc1)[C@@H](CCC)c1ccc(O)cc1", "values": [{"measurement": "relative binding affinity (RBA)", "setting": "[1]", "result": 8}]}, {"smiles": "CCC[C@H](c1cccc(O)c1)[C@@H](CCC)c1cccc(O)c1", "values": [{"measurement": "relative binding affinity (RBA)", "setting": "[1]", "result": 4}, {"measurement": "Effect", "setting": "[2]", "result": 14.5}, {"measurement": "inhibition", "setting": "[3]", "result": 14, "unit": "%"}, {"measurement": "inhibition", "setting": "[11]", "result": 42, "unit": "%"}, {"measurement": "inhibition", "setting": "[11]; in the assay text read “30 ug” for “300 ug”", "result": 18, "unit": "%"}, {"measurement": "Effect", "setting": "[6]", "result": 42.1}, {"measurement": "Effect", "setting": "[7]", "result": 34.7}, {"measurement": "Effect", "setting": "[9]", "result": 40.8}, {"measurement": "Effect", "setting": "[12]", "result": 33}, {"measurement": "inhibition", "setting": "[13]", "result": 37, "unit": "%"}]}, {"smiles": "CC(C)CC(c1cccc(O)c1)[C@H](CC(C)C)c1cccc(O)c1", "note": "(single isomer, unassigned)", "values": [{"measurement": "relative binding affinity (RBA)", "setting": "[1]", "result": 0.5}, {"measurement": "Effect", "setting": "[2]", "result": 14.5}, {"measurement": "inhibition", "setting": "[11]", "result": 26, "unit": "%"}, {"measurement": "inhibition", "setting": "[4]", "result": 19, "unit": "%"}, {"measurement": "Effect", "setting": "[7]", "result": 37.9}, {"measurement": "inhibition", "setting": "[7]", "result": 27, "unit": "%"}, {"measurement": "Effect", "setting": "[9]", "result": 40.3}, {"measurement": "Effect", "setting": "[12]", "result": 38.2}]}]}
